Measured values published in ChEMBL document CHEMBL1759840, “2,3-Substituted quinoxalin-6-amine analogs as antiproliferatives: a structure-activity relationship study” (2011).
Activity calls are given as the source filed them. No cut-off for these calls is given here.

Experiments:
A549 [1] = assay: Growth inhibition of human A549 cells after 72 hrs by alamar blue assay; format: functional; details: A549, 72 h
SK-OV-3 [2] = assay: Growth inhibition of human SKOV3 cells at 20 uM after 72 hrs by alamar blue assay; format: functional; details: for inhibition of growth at 20 µM: SK-OV-3, 72 h, read-out: GI
Outline: (§1)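 Single-concentration screen at 20 μM with 72 h exposure across a panel of cancer lines: lung A549, pancreatic AsPC1, colon HT29, breast MDA-MB-231, prostate PC3, ovarian SKOV3 and bone U2OS. Growth inhibition read after 72 h.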

PC-3 [3] = assay: Growth inhibition of human PC3 cells after 72 hrs by alamar blue assay; format: functional; details: PC-3, 72 h
HeLa [4] = assay: Induction of apoptosis in human HeLa cells overexpressing Bad3SA assessed as PARP cleavage at 20 uM by Western blotting; format: functional, cell-based
HT-29 [5] = assay: Growth inhibition of human HT-29 cells at 20 uM after 72 hrs by alamar blue assay; format: functional; details: for inhibition of growth at 20 µM: HT-29, 72 h, read-out: GI; outline: as §1
HT-29 [6] = assay: Growth inhibition of human HT-29 cells after 72 hrs by alamar blue assay; format: functional; details: HT-29, 72 h
MDA-MB-231 [7] = assay: Growth inhibition of human MDA-MB-231 cells at 20 uM after 72 hrs by alamar blue assay; format: functional; details: for inhibition of growth at 20 µM: MDA-MB-231, 72 h, read-out: GI; outline: as §1
HeLa [8] = assay: Induction of Mcl-1 dependent apoptosis in doxycycline-stimulated human HeLa cells assessed as condensed nuclei for 12 hrs using Hoechst dye; format: functional, cell-based
U2OS [9] = assay: Growth inhibition of human U2OS cells after 72 hrs by alamar blue assay; format: functional
SK-OV-3 [10] = assay: Growth inhibition of human SKOV3 cells after 72 hrs by alamar blue assay; format: functional; details: SK-OV-3, 72 h
PC-3 [11] = assay: Induction of apoptosis in human PC3 cells assessed as increase in caspase 3/7 activity at 20 uM after 1 hr by luminescence assay; format: functional, cell-based
Outline: (§2)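 Caspase 3/7 induction was followed over time, up to 72 h, in MDA-MB-231 and PC3 cells, with etoposide as positive control.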

MDA-MB-231 [12] = assay: Induction of apoptosis in human MDA-MB-231 cells assessed as increase in caspase 3/7 activity at 20 uM after 1 hr by luminescence assay; format: functional, cell-based; outline: as §2
U2OS [13] = assay: Growth inhibition of human U2OS cells at 20 uM after 72 hrs by alamar blue assay; format: functional; details: for inhibition of growth at 20 µM: read-out: GI; outline: as §1
HeLa [14] = assay: Induction of apoptosis in human HeLa cells overexpressing Bad3SA assessed as increase in caspase 3/7 activity at 20 uM after 1 hr by luminescence assay; format: functional, cell-based
MDA-MB-231 [15] = assay: Growth inhibition of human MDA-MB-231 cells after 72 hrs by alamar blue assay; format: functional; details: MDA-MB-231, 72 h
ASPC1 [16] = assay: Growth inhibition of human AsPC1 cells at 20 uM after 72 hrs by alamar blue assay; format: functional; details: for inhibition of growth at 20 µM: ASPC1, 72 h, read-out: GI; outline: as §1
A549 [17] = assay: Growth inhibition of human A549 cells at 20 uM after 72 hrs by alamar blue assay; format: functional; details: for inhibition of growth at 20 µM: A549, 72 h, read-out: GI; outline: as §1
ASPC1 [18] = assay: Growth inhibition of human AsPC1 cells after 72 hrs by alamar blue assay; format: functional; details: ASPC1, 72 h
PC-3 [19] = assay: Growth inhibition of human PC3 cells at 20 uM after 72 hrs by alamar blue assay; format: functional; details: for inhibition of growth at 20 µM: PC-3, 72 h, read-out: GI; outline: as §1

Structure (SMILES)	inhibition of growth at 20 µM (SK-OV-3 [2]) [%]	inhibition of growth at 20 µM (HT-29 [5]) [%]	inhibition of growth at 20 µM (MDA-MB-231 [7]) [%]	inhibition of growth at 20 µM (U2OS [13]) [%]	inhibition of growth at 20 µM (ASPC1 [16]) [%]	inhibition of growth at 20 µM (A549 [17]) [%]	inhibition of growth at 20 µM (PC-3 [19]) [%]	growth inhibition (GI) (SK-OV-3 [2])	growth inhibition (GI) (HT-29 [5])	growth inhibition (GI) (MDA-MB-231 [7])	growth inhibition (GI) (U2OS [13])	growth inhibition (GI) (ASPC1 [16])	growth inhibition (GI) (A549 [17])	growth inhibition (GI) (PC-3 [19])	other results
O=C(Nc1ccc(Br)cc1)Nc1ccc2nc(-c3ccco3)c(-c3ccco3)nc2c1	94.9	88.6	> 100	> 100	> 100	> 100	> 100								GI50 (A549 [1]): 6.4 µM; GI50 (PC-3 [3]): 5.9 µM; Activity (HeLa [4]): Active; GI50 (HT-29 [6]): 12.1 µM; Activity (HeLa [8]): Dose-dependent effect; GI50 (U2OS [9]): 10.8 µM; GI50 (SK-OV-3 [10]): 16.8 µM; Activity (PC-3 [11]): Active; Activity (MDA-MB-231 [12]): Active; Activity (HeLa [14]): Active; GI50 (MDA-MB-231 [15]): 8.4 µM; GI50 (ASPC1 [18]): 17.3 µM
O=C(Nc1ccccc1)Nc1ccc2nc(-c3cccs3)c(-c3cccs3)nc2c1								inactive	inactive	inactive	inactive	inactive	inactive	inactive	
O=[N+]([O-])c1ccc(NC(=S)Nc2ccc3nc(-c4ccco4)c(-c4ccco4)nc3c2)cc1		42	9	32.2		19.2	43.4	inactive				inactive			
O=C(Nc1ccc2nc(-c3ccco3)c(-c3ccco3)nc2c1)N1CCCC1	16.9	16.7	18.2	46.5	11.6	23.3	53.1								
Cc1nc2ccc(NC(=O)Nc3ccccc3)cc2nc1C								inactive	inactive	inactive	inactive	inactive	inactive	inactive	
CC(=O)Nc1ccc2nc(-c3cccs3)c(-c3cccs3)nc2c1								inactive	inactive	inactive	inactive	inactive	inactive	inactive	
Cc1ccc(S(=O)(=O)N(c2ccc3nc(-c4cccs4)c(-c4cccs4)nc3c2)S(=O)(=O)c2ccc(C)cc2)cc1								inactive	inactive	inactive	inactive	inactive	inactive	inactive	
CC(=O)Nc1ccc2nc(-c3ccccc3)c(-c3ccccc3)nc2c1								inactive	inactive	inactive	inactive	inactive	inactive	inactive	
Cc1nc2ccc(NC(=O)NN3CCC(Cc4ccccc4)CC3)cc2nc1C	8.9	16.3	12.4	33.5		40.3	30.6					inactive			
O=[N+]([O-])c1ccc(NC(=S)Nc2ccc3nc(-c4ccccc4)c(-c4ccccc4)nc3c2)cc1	55.8	81.2	72.6	76.1	55.5	16.6	81								
CC(=O)Nc1ccc2nc(C)c(C)nc2c1	4	31.7	25.7	31.4	26.2	23.4	21.8								
Cc1nc2ccc(NC(=O)N3CCCCC3)cc2nc1C								inactive	inactive	inactive	inactive	inactive	inactive	inactive	
Cc1ccc(S(=O)(=O)c2c(N)ccc3nc(C)c(C)nc23)cc1								inactive	inactive	inactive	inactive	inactive	inactive	inactive	
O=C(Nc1ccccc1)Nc1ccc2nc(-c3ccccc3)c(-c3ccccc3)nc2c1								inactive	inactive	inactive	inactive	inactive	inactive	inactive	
O=C(Nc1ccc(F)cc1)Nc1ccc2nc(-c3ccco3)c(-c3ccco3)nc2c1		74.2	38.4	55.6	> 100	> 100	90.7	inactive							
O=[N+]([O-])c1ccc(NC(=S)Nc2ccc3nc(-c4cccs4)c(-c4cccs4)nc3c2)cc1		23.9	53.3	50.6			19.5	inactive				inactive	inactive		
O=C(Nc1ccc2nc(-c3ccco3)c(-c3ccco3)nc2c1)NN1CCC(Cc2ccccc2)CC1	47.6	55.2	90.8	80.3	> 100	93.1	> 100								
